# Columns and labels:
# [1] = bis-ANS fluorescence titration of receptor ECDs; format: binding; conditions: value in parenthesis
# In short: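 Receptor ECDs were expressed in E. coli as TRX/His-tag fusions, thrombin-cleaved, and purified (Ni-NTA, gel filtration, C18), then quantified by A280. bis-ANS was diluted from a 10 mM DMF stock into 50 mM Tris-HCl pH 7.5, 150 mM NaCl and titrated against fixed protein. Peak fluorescence versus dye concentration was fitted to a Hill equation for apparent K′, normalized to wild-type.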
# Energy transfer = format: binding; conditions: value in parenthesis
# In short: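 Human receptor ECDs (wild-type, mutants, chimeras) were made as TRX/His-tag fusions in E. coli BL21(DE3), cut with thrombin, and purified by Ni-NTA, gel filtration and C18. Protein was quantified by A280. bis-ANS was diluted from a 10 mM DMF stock into 50 mM Tris-HCl pH 7.5, 150 mM NaCl. Tryptophan was excited at 295 nm, emission read 310–600 nm at 25°C, and K′ derived from energy transfer to bis-ANS, normalized to wild-type.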
# [2] = test system: BMP-7-stimulated OC promoter activity in fetal rat calvaria (FRC) cells; assay: Osteocalcin promoter-Luciferase; format: cell-based; conditions: BMP-7 alone, 6 nM
# In short: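 Primary fetal rat calvaria cells were grown in αMEM+10% FBS and transfected with an OC promoter-luciferase plasmid via FuGENE 6 in OPTI medium with 8 U hyaluronidase. After 5 h, fresh medium was added overnight. Cells were then treated 24 h with 6 nM BMP-7, alone or with 20-fold molar excess soluble receptor ECD. Luciferase was read in lysates; mean±SEM of three independent measurements.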
Molecule,"Relative K′ of bis-ANS (Hill Eq.), normalized to wild-type [1]","Relative K′ of bis-ANS (energy transfer), normalized to wild-type (Energy transfer)",Stimulation of OC promoter activity beyond the empty plasmid control [2] [fold]
"ActR-IIB Wild type: human recombinant ActR-IIB receptor extracellular domain (ECD), wild type, expressed in E. coli (protein, UniProt Q13705 19-137, looked up, extracellular domain) extracellular domain: SGRGEAETRECIYYNANWELERTNQSGLERCEGEQDKRLHCYASWRNSSGTIELVKKGCWLDDFNCYDRQECVATEENPQVYFCCCEGNFCNERFTHLPEAGGPEVTYEPPPTAPTLLT",1.0,1.0,
"S107P: BMPR-II ECD naturally occurring single-amino-acid-substitution mutant S107P (protein, left off: TRX, N-terminal, cleaved | His6, C-terminal, state not stated) ASQNQERLCAFKDPYQQDLGIGESRISHENGTILCSKGSTCYGLWEKSKGDINLVKQGCWSHIGDPQECHYEECVVTTTPPPIQNGTYRFCCCSTDLCNVNFTENFPPPDTTPLSPPHSFNRDET",1.0,0.9,
"Y40R: BMPR-II ECD single-amino-acid-substitution mutant Y40R (protein, left off: TRX, N-terminal, cleaved | His6, C-terminal, state not stated) ASQNQERLCAFKDPRQQDLGIGESRISHENGTILCSKGSTCYGLWEKSKGDINLVKQGCWSHIGDPQECHYEECVVTTTPPSIQNGTYRFCCCSTDLCNVNFTENFPPPDTTPLSPPHSFNRDET",1.1,0.9,
"G47N: BMPR-II ECD naturally occurring single-amino-acid-substitution mutant G47N (protein, left off: TRX, N-terminal, cleaved | His6, C-terminal, state not stated) ASQNQERLCAFKDPYQQDLGINESRISHENGTILCSKGSTCYGLWEKSKGDINLVKQGCWSHIGDPQECHYEECVVTTTPPSIQNGTYRFCCCSTDLCNVNFTENFPPPDTTPLSPPHSFNRDET",2.9,2.3,
"Y40Q: BMPR-II ECD single-amino-acid-substitution mutant Y40Q (protein, left off: TRX, N-terminal, cleaved | His6, C-terminal, state not stated) ASQNQERLCAFKDPQQQDLGIGESRISHENGTILCSKGSTCYGLWEKSKGDINLVKQGCWSHIGDPQECHYEECVVTTTPPSIQNGTYRFCCCSTDLCNVNFTENFPPPDTTPLSPPHSFNRDET",2.4,1.9,
"Y40G: BMPR-II ECD single-amino-acid-substitution mutant Y40G (protein, left off: TRX, N-terminal, cleaved | His6, C-terminal, state not stated) ASQNQERLCAFKDPGQQDLGIGESRISHENGTILCSKGSTCYGLWEKSKGDINLVKQGCWSHIGDPQECHYEECVVTTTPPSIQNGTYRFCCCSTDLCNVNFTENFPPPDTTPLSPPHSFNRDET",0.3,0.6,
"BMPR-II Wild type: human recombinant BMPR-II receptor extracellular domain (ECD), wild type, expressed in E. coli (protein, left off: TRX, N-terminal, cleaved | His6, C-terminal, state not stated) ASQNQERLCAFKDPYQQDLGIGESRISHENGTILCSKGSTCYGLWEKSKGDINLVKQGCWSHIGDPQECHYEECVVTTTPPSIQNGTYRFCCCSTDLCNVNFTENFPPPDTTPLSPPHSFNRDET",1.0,1.0,
"Y40P: BMPR-II ECD single-amino-acid-substitution mutant Y40P (protein, left off: TRX, N-terminal, cleaved | His6, C-terminal, state not stated) ASQNQERLCAFKDPPQQDLGIGESRISHENGTILCSKGSTCYGLWEKSKGDINLVKQGCWSHIGDPQECHYEECVVTTTPPSIQNGTYRFCCCSTDLCNVNFTENFPPPDTTPLSPPHSFNRDET",1.8,1.6,
BMP-7: Bone Morphogenetic Protein ligand provided by Stryker Biotech; BMPR-II ligand (protein) STGSKQRSQNRSKTPKNQEALRMANVAENSSSDQRQACKKHELYVSFRDLGWQDWIIAPEGYAAYYCEGECAFPLNSYMNATNHAIVQTLVHFINPETVPKPCCAPTQLNAISVLYFDDSSNVILKKYRNMVVRACGCH,,,14

# Source: article PMC3481545 (Biochemistry, 2012)
